INS-1E GSIS act – GLuc luminescence reporter in INS-1E cells, primary screen for activators of glucose-dependent secretion of insulin | INS-1E GLuc reporter insulin secretion, 2-3 h | activation, % at 16.6 µM | 0.61% of 370,000 active | AID 743287;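 active = lowest replicate activation of at least 40%, so every replicate reaches that level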
Env fusion inh – inhibitors of HIV Env-mediated cell fusion; inhibition, % at 12.3 µM; HeLa-JRFL Env/CEM21 cell fusion, luciferase; AID 651610; 1.1% of 360,000 active;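 active = mean replicate inhibition score of at least 50 and every replicate individually at or above 50; inconclusive = only one of the two criteria met; inactive = mean below 50 and not all replicates reaching 50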
miR122 inh – blocks miR-122 activity in Huh7 sensor cells; 0.3% of 340,000 active; activation (reporter increase), % at 12.5 µM; Huh7 miR-122 Renilla luciferase sensor, 48 h; neutral wells = 0, positive control = 100;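 active = mean replicate activation score at least 90 and every replicate individually at or above 90; inconclusive = only one of the two criteria met; inactive = neither criterion met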;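 note: higher luciferase means less miR-122 activity so hits act as miR-122 inhibitors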
F508del corr – CFTR F508del correction in bronchial cells. CFBE cells, YFP halide quenching; stimulated with forskolin plus potentiator P3; % fluorescence drop versus neutral controls. activity (quench increase), % at 7.58 µM. 0.36% of 350,000 active. AID 720511;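 active = mean added fluorescence quench of at least 8% versus neutral control, with both replicates also reaching 8%; inconclusive = only one of the mean or replicate conditions met; inactive = mean below 8% and not both replicates reaching 8%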;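 note: cells transiently co-express mutant CFTR-F508del with the halide-sensitive YFP; corrector assay measuring rescue of mutant channel to the surface after 24 h compound exposure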
rRNA inh HTS – selective bacterial rRNA inhibition in E. coli | GFP signal change (wild-type ribosome), % (test concentration not listed) | AID 720706 | 1.6% of 350,000 active | E. coli WT GFP vs humanized-ribosome RFP mutants, fluorescence, 24 h; active compounds read low; DMSO median 0, no signal -100;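 active = significant combined selectivity score with lowered wild-type GFP, culture density cut under 30%, mutant RFP and density less affected; inactive = any of these conditions unmet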
Cneo AK release – Cryptococcus neoformans lysis via adenylate kinase release; C. neoformans lysis, adenylate kinase release luminescence, 4 h; normalised: neutral wells 0, clomiphene wells 100; lysis activity, % at 15 µM; 0.2% of 360,000 active;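 active = mean lysis activity across replicates of at least 80%, whatever share of replicates individually reach that level; inactive = mean lysis activity below 80%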
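Schedule: static 4 h at 37 °C with compound, 1 h detection; system: C. neoformans cells; benchmarks: Clomiphene as positive control; buffer or medium: fresh YPD medium; measure: luminescence rise reflecting yeast cell lysis; measured by: luminescent adenylate kinase detection reagent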
Hits are given with their value; – = inactive; ? = inconclusive; · = no result given. The list is not random: actives were taken first. Their share in the collection is about 3.1%.

SMILES	INS-1E GSIS act	Env fusion inh	miR122 inh	F508del corr	rRNA inh HTS	Cneo AK release
O=C(O)/C=C/C(=O)Nc1ccc(Cl)cc1C(=O)c1ccccc1	–	–	–	–	-23	–
C/C=C/c1ccc([C@@H]2[C@@H](CO)N(C(=O)COC)[C@H]2CNC(=O)CC)cc1	–	·	–	–	–	–
O=C(N[C@@H]1CC[C@@H](CC(=O)N2CCc3ccccc3C2)O[C@@H]1CO)C1CC1	–	–	·	–	–	–
CCCNC(=O)C[C@@H]1CC[C@H]2[C@@H](COC[C@H](O)CN2C(=O)Nc2ccc3c(c2)OCO3)O1	–	·	–	–	–	–
C[C@H]1CN([C@@H](C)CO)S(=O)(=O)c2ccc(C#Cc3cccc(F)c3)cc2O[C@@H]1CN(C)C(=O)NC1CCCCC1	–	–	–	–	–	102
Cc1ccccc1-c1ccc([C@@H]2[C@H]3CN(C(=O)c4cccnc4)CC(=O)N3[C@H]2CO)cc1	–	·	·	·	–	·
CCOC(=O)C1CCCN(C(=O)C2COc3ccccc3O2)C1 (centres undefined)	42	·	–	–	–	–
C[C@H](CO)N1C[C@H](C)[C@H](CN(C)Cc2ccccc2)Oc2c(NS(C)(=O)=O)cccc2C1=O	–	–	–	–	–	–
COC(=O)[C@]12C[C@H](CC(=O)NCc3ccc(OC)c(OC)c3)C(=O)N(CCc3ccc(OC)c(OC)c3)C1=C[C@H](C(C)(C)C)O[C@@H]2C	·	58	·	–	–	·
Cn1nc(C(=O)Nc2ccc(S(=O)(=O)N3CCCCC3)cc2)c2ccccc2c1=O	–	–	–	–	-21.4	–
CN1CCN(Cc2nc3ccccc3c(=O)n2Cc2nc(-c3ccc([N+](=O)[O-])cc3)cs2)CC1	–	–	·	·	·	·
COc1cccc(C2CC(c3cccs3)Nc3ncnn32)c1 (centres undefined)	·	·	–	·	·	–
COC(=O)C1=NN(C(=O)c2ccc(Br)cc2)C(O)(C(C)(C)C)C1 (centres undefined)	–	–	·	–	-24.0	·
CCN(CC)CC(O)Cn1c2ccccc2c2ccccc21 (centres undefined)	–	·	–	·	·	–
CC(C)OP(=O)(c1ccc(N(C)C)cc1)C(O)c1ccc(C(C)C)cc1 (centres undefined)	–	74	–	–	–	–
Cc1noc(C)c1NC(=O)N[C@H]1CC[C@@H](CC(=O)N2CCCCC2)O[C@@H]1CO	–	–	·	–	–	–
OC(CNc1nc(C(F)(F)F)nc2ccccc12)c1ccccc1 (centres undefined)	–	57.7	–	–	–	–
COCC(=O)Nc1ccc2c(c1)[C@@H]1C[C@H](CC(=O)NCC3CC3)O[C@H](CO)[C@@H]1O2	–	·	–	–	–	–
CC(Oc1ccc(Cl)cc1)c1ccnn1S(=O)(=O)c1ccc(Cl)cc1 (centres undefined)	·	–	111	·	·	–
Cc1ccc(NC(=O)NC2=NN(c3ccccc3)C(=O)/C2=C2/CCCN2C)cc1	–	–	–	–	–	–
Cc1oc(-c2cccc(Cl)c2)nc1CN(C)C1CCOC1 (centres undefined)	–	–	·	–	–	·
COc1ccc(C2N(C(C)=O)CCCN2S(=O)(=O)c2ccc(C)cc2)cc1 (centres undefined)	–	–	–	–	–	–
C=CCn1c(SCC(=O)Nc2ccc(F)cc2)nc2cc(C(=O)O)ccc2c1=O	–	–	·	–	–	·
CCCC(=O)NC(c1ccc(C(C)C)cc1)c1ccc2cccnc2c1O (centres undefined)	·	–	·	12	–	–
COC(=O)c1ccc(OC)c(OC2CCCC2)c1	47	–	·	–	–	·
CC(=O)N(C)C[C@H]1Oc2cc(-c3ccccc3C)ccc2S(=O)(=O)N([C@@H](C)CO)C[C@@H]1C	–	–	–	–	–	–
O=C(NC1CC1)C1=C[C@H](c2csc3ccccc23)C[C@H](OCCCCO)O1	–	–	–	–	–	–
CCCC(=O)Nc1sc(Cc2ccccc2)c(C)c1C(N)=O	–	–	–	–	-24	–
COC(=O)c1ccc(NC(=O)c2cccc(C)c2[N+](=O)[O-])cc1	–	–	–	–	-22	–

Assay outcomes as filed in PubChem BioAssay.
